Laboratory results: ChEMBL document CHEMBL1122186, “Synthesis and spasmolytic activities of 2-(1,2-benzisoxazol-3-yl)-3-[[omega-(dialkylamino)alkoxy]phenyl]acrylonitriles” (1982)

Legend:
Assay type in all cases: functional
Mus musculus [1] = organism: Mus musculus
Cavia porcellus [2] = organism: Cavia porcellus; experiment: (§1) Inhibitory effect on the response of isolated ileum to acetylcholine (anti-ACh activity) in guinea pig was determined
Procedure, shortened: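 Ileum contraction to acetylcholine (1.1 × 10^-4 mM), with compound added 2 min before the agonist. Three concentrations per compound, percent inhibition averaged over four experiments. ID50 is derived graphically.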

Mus musculus [3] = experiment: Percent inhibition of the charcoal meal transfer in mice(100 mg/kg) was determined
Procedure, shortened: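 Male ddN mice (20–25 g) are fasted 18 h and dosed orally. Charcoal meal (5% charcoal in 10% tragacanth) is given orally 20 min later, and mice are killed after 30 min. Charcoal travel is expressed as % of small-intestine length (pylorus to caecum). The group mean (n=7) is compared with the vehicle group (n=7) as percent change.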

Cavia porcellus [4] = organism: Cavia porcellus; experiment: as §1; remark: listed apart in the source
Procedure, shortened: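 Isolated ileum contracted with acetylcholine (1.1 × 10^-4 mM). Test compound added 2 min before the agonist. Each compound was tested at three concentrations, with percent inhibition of the contraction as the mean of four experiments. ID50, the concentration giving 50% inhibition, was read off by the usual graphic method.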

Structure (SMILES)	Inhibition (Mus musculus [1]) [%]	further results
Cl.N#C/C(=C\c1ccccc1OCCN1CCOCC1)c1noc2ccc(O)cc12	4	
Cl.N#C/C(=C\c1ccccc1OCCN1CCCC1)c1noc2ccccc12	22	
CCN(CC)CCOc1ccccc1/C=C(\C#N)c1noc2ccc(O)cc12.Cl	14	
Cl.N#C/C(=C\c1ccccc1OCCN1CCOCC1)c1noc2ccccc12.O	55	ID50 (Cavia porcellus [2]): 22 µM
CN(C)CCOc1ccccc1/C=C(\C#N)c1noc2ccccc12.Cl.O	37	ID50 (Cavia porcellus [2]): 16 µM
Cl.N#C/C(=C\c1ccccc1OCCCN1CCCCCC1)c1noc2ccccc12	21	
CN(C)CCOc1ccccc1/C=C(\C#N)c1noc2ccc(Cl)cc12.Cl	11	
CCCC[N+]1(C)[C@@H]2C[C@@H](OC(=O)[C@H](CO)c3ccccc3)C[C@H]1[C@@H]1O[C@@H]12.[Br-] (stereo not given in full) [BUTYLSCOPOLAMINE BROMIDE]	19	ID50 (Cavia porcellus [2]): 0.075 µM
Cl.N#C/C(=C\c1ccccc1OCCCCN1CCOCC1)c1noc2ccccc12	22	
Cl.N#C/C(=C\c1ccccc1OCCN1CCCCC1)c1noc2ccccc12.O	45	ID50 (Cavia porcellus [2]): 8.7 µM
Cl.N#C/C(=C\c1ccccc1OCCCN1CCOCC1)c1noc2ccccc12	46	
Cl.N#C/C(=C\c1ccccc1OCCN1CCCCC1)c1noc2ccc(O)cc12	39	
COc1ccc2onc(/C(C#N)=C/c3ccccc3OCCN3CCOCC3)c2c1.Cl	48	ID50 (Cavia porcellus [2]): 32 µM
COc1ccc2onc(/C(C#N)=C/c3ccccc3OCCN3CCCC3)c2c1.Cl.O	33	
COc1ccc2onc(/C(C#N)=C/c3ccccc3OCCN3CCCCC3)c2c1.Cl.O		Inhibition (Mus musculus [3]): 51%; ID50 (Cavia porcellus [2]): 25 µM
CCN(CC)CCOc1ccccc1/C=C(\C#N)c1noc2ccccc12.Cl	20	
CN1CC[C@]23c4c5ccc(O)c4O[C@H]2[C@@H](O)C=C[C@H]3[C@H]1C5.Cl [MORPHINE HYDROCHLORIDE]	64	ID50 (Cavia porcellus [4]): 5.3 µM
C[N+]1(CCOc2ccccc2/C=C(\C#N)c2noc3ccccc23)CCOCC1.[I-]	12	
Cl.N#C/C(=C\c1ccccc1OCCN1CCCC1)c1noc2ccc(Cl)cc12	19	
COc1ccc(Cc2nccc3cc(OC)c(OC)cc23)cc1OC.Cl [PAPAVERINE HYDROCHLORIDE]	1	
CN(C)CCCOc1ccccc1/C=C(\C#N)c1noc2ccccc12.Cl	9	
Cl.N#C/C(=C\c1ccccc1OCCN1CCCCC1)c1noc2ccc(Cl)cc12.O	37	
Cl.N#C/C(=C\c1ccc(OCCCN2CCCCC2)cc1)c1noc2ccccc12.O	19	
Cl.N#C/C(=C\c1cccc(OCCN2CCOCC2)c1)c1noc2ccccc12	32	
Br.N#C/C(=C\c1ccccc1OCCN1CCCCCC1)c1noc2ccccc12	27	
Cl.N#C/C(=C\c1ccccc1OCCN1CCOCC1)c1noc2ccc(Cl)cc12.O	11	
CN1[C@@H]2CC[C@H]1C[C@@H](OC(=O)C(CO)c1ccccc1)C2.O=S(=O)(O)O (stereo not given in full) [ATROPINE SULFATE]	27	ID50 (Cavia porcellus [2]): 0.0072 µM
